EWS-Fli inh – EWS/Fli transcriptional activity inhibition; A673 NR0B1-luciferase reporter, viability-normalised; inhibition, % at 12.6 µM; 0.67% of 350,000 active; AID 651661;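 active = mean inhibition of at least 50% after viability correction, with every replicate also passing that limit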;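 also: firefly luciferase signal divided by Alamar Blue viability fluorescence both relative to DMSO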
PGC1a acetyl inh – lowers PGC1a acetylation signal in U2OS cells; AlphaScreen anti-acetyl-lysine; with virally co-expressed GCN5 acetyltransferase; inhibition, % at 15.6 µM; 0.17% of 350,000 active;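 active = every replicate shows inhibition of at least 40%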;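 also: 0% = neutral control wells and 100% = positive control wells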
PAX8 reporter – lowers PAX8-driven luciferase in RMG-I cells. inhibition, % at 12.6 µM. 1.2% of 360,000 active. AID 652154. RMG-I TPO-luciferase reporter, SteadyGlo, 24 h;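 active = mean replicate inhibition at least 60% with every replicate also reaching 60%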;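 also: luciferase light reporting Pax8 driven TPO promoter activity; plate controls were median of neutral control wells for no effect and mitoxantrone controls for full effect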
GSIS activator – primary screen for activators of insulin secretion dependent on glucose, INS-1E cells, GLuc reporter luminescence; INS-1E GLuc reporter insulin secretion, 2-3 h; activation, % at 16.6 µM; 0.61% of 370,000 active;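 active = lowest replicate activation of at least 40%, so every replicate reaches that level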;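 also: 0% = median of neutral control wells and 100% = median of IBMX positive control wells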
XiGFP reactiv – activators of X-chromosome reactivation in mouse fibroblasts; XiGFP mouse fibroblasts, % GFP-positive cells imaging, 3 d; cells co-treated with 5-aza-dC sensitizer; scaled so ellipticine positive control = 100%; activation, % at 7.58 µM; 0.055% of 360,000 active; AID 743238;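 active = mean normalized replicate activation at least 10% and every replicate at or above 10%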;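 also: 0% = median of on-plate neutral control wells and 100% = ellipticine 6 µM median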
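Material: XiGFP fibroblasts, SV40-immortalized. Buffer or medium: DMEM plus 5-aza-dC sensitizer. Compound: single concentration per compound, delivered by pin transfer. Times: 3 days compound exposure. Controls: ellipticine 6 µM.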
AF4-AF9 inh – MLL-AF4/AF9 protein interaction inhibition. AlphaScreen, biotin-AF4 peptide binding to FLAG-AF9. inhibition, % at 10 µM. 0.47% of 350,000 active. AID 651704;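 active = every replicate reaching a set inhibition limit, whatever the replicate mean, cut at about 25% in these data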;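 also: 0% = plate neutral control median and 100% = total signal loss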
Target sequence (P42568 whole entry, looked up): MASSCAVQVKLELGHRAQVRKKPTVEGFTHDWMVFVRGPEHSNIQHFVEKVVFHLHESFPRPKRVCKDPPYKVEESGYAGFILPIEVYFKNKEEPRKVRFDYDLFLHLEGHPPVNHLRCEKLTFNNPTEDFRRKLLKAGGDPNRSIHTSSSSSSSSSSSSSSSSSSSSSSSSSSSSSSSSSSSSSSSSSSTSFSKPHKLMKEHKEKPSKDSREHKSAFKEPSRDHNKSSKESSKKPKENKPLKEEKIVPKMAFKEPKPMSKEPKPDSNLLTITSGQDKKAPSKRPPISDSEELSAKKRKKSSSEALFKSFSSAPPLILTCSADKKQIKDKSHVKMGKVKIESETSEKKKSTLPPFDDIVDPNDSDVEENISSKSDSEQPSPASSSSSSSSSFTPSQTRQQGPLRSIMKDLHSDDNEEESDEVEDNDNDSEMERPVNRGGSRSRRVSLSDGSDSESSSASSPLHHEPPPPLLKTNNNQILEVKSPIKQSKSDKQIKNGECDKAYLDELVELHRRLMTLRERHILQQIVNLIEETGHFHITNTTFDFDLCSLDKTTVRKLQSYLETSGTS
An asterisk follows results filed as active; / = not tested or not shown. An excerpt weighted towards active compounds, which were near 2.1% of everything screened.

SMILES	EWS-Fli inh	PGC1a acetyl inh	PAX8 reporter	GSIS activator	XiGFP reactiv	AF4-AF9 inh
COc1ccc(C(=O)c2sc3nc(-c4ccccc4)ccc3c2N)cc1OC	/	-6	-5	/	/	/
COc1cccc(C(=O)NN2c3ccccc3CCc3ccccc32)c1	9	-5	67*	6	0	6
C/C(=N\NC(=S)NC(C)C)c1ccccc1	16	5	21	54*	0	11
CC(C)C[C@H]1CNC(=S)N1CC1CCCN1C[C@H](Cc1ccccc1)N1C[C@H](Cc2ccc(O)cc2)N(CC2CCCCCC2)C1=S (some centres undefined)	7	51*	-5	-6	0	4
COc1ccc2nc(NC(=O)C3CCN(S(=O)(=O)c4cccc5nsnc45)CC3)sc2c1	/	2	63*	/	/	/
Cc1ccc(NC(=O)COc2ccc(-c3nnco3)cc2)cc1S(=O)(=O)N1CCOCC1	-3	3	7	9	23*	-4
S=c1sc2c(Cl)ncnc2n1-c1ccccc1	74*	64*	93*	9	0	3
CO[C@H]1CN(C)C(=O)c2ccc(NS(=O)(=O)c3ccc(F)cc3)cc2OC[C@H](C)NC[C@@H]1C	-15	-4	/	6	0	-1
Cc1ccc(S(=O)(=O)Nc2ccc3c(c2)C(=O)N([C@H](C)CO)C[C@H](C)[C@@H](CN(C)Cc2ccc(C(F)(F)F)cc2)OCCCC[C@@H](C)O3)cc1	3	-1	7	-7	0	1
O=c1cc(O)c2sc3nc(-c4ccccc4)cc(C(F)(F)F)c3c2[nH]1	/	-4	14	27	0	/
CCc1ccc(S(=O)(=O)/N=C2\C=C(Nc3cccc(C(=O)O)c3)C(=O)c3ccccc32)cc1	-87	/	-25	-51	0	10
C[C@H]1CN([C@@H](C)CO)C(=O)Cc2cc(NC(=O)CCCCCC(=O)Nc3ccccc3N)ccc2O[C@@H]1CN(C)C(=O)Nc1cccc2ccccc12	5	-5	1	10	0	-2
NNC(=O)c1nn(-c2ccc(Cl)cc2)cc1O	-9	-3	72*	15	0	-11
O=C1N[C@@H](Cc2ccccc2)COC(=O)[C@@H](Cc2ccc(F)cc2)CC/C=C/C[C@@H]1CC(=O)N(CCO)Cc1ccccc1	3	7	68*	-36	0	0
O=C1C=C(c2c(O)ccc3ccccc23)c2ccccc2C1=O	57*	54*	83*	41*	0	22
O=C(Nc1ccccc1N1CCN(C(=O)c2ccc(Cl)cc2)CC1)c1ccc([N+](=O)[O-])o1	/	5	/	/	/	/
Cc1ccccc1CN1[C@@H](CC(C)C)COc2cc(Br)ccc2S1(=O)=O	4	/	0	-5	0	-2
COc1cc(NC(=O)CN2CCC(Cc3ccccc3)CC2)c(C)cc1[N+](=O)[O-]	/	/	3	58*	0	/
CC1=C(CO)C(=O)OC([C@@H](C)C2CC[C@H]3C4C[C@H]5O[C@]56[C@@H](O)C=CC(=O)[C@]6(C)C4CC[C@]23C)C1 (some centres undefined)	64*	14	/	/	/	8
COc1ccccc1CNC(=O)COC(=O)c1cc(-c2ccco2)nc2ccccc12	/	31	/	26	/	/
CC=Cc1ccc2n(c1=O)C[C@@H]1[C@@H](CO)[C@H](C(=O)NCC3CCCCC3)N(C(C)=O)[C@H]21 (mixture of isomers)	-2	/	/	8	0	0
COc1cc(-c2noc(C)c2C#Cc2ccsc2)cc(OC)c1OC	59*	/	52	2	0	-1
c1ccc(CN2C[C@@H]3N[C@H](C2)C3c2ccc(-c3ccccc3)cc2)cc1 (some centres undefined)	7	2	-11	-17	0	15
